This is an account of results in ChEMBL document CHEMBL3414450, “Synthetic phenylethanoid glycoside derivatives as potent neuroprotective agents” (Eur J Med Chem, 2015).

The test system of data set [1] is PC-12. Briefly: Neuroprotective activity in rat PC12 cells assessed as decrease in H2O2-induced cell death at 100 uM incubated for 6 hrs prior to H2O2 challenge measured after 1 hr by MTT assay. Type of data set: functional, cell-based. The procedure, abridged: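 PC12 cells seeded at 1×10^5/well for 24 h. Pretreated 6 h with compound (100 μM; DMSO stock diluted in PBS), then challenged with 300 μM H2O2 for 1 h at 37 °C. MTT at 5 mg/mL for 4 h, DMSO solubilisation, A570. Survival is given as % of the PBS-treated control, mean ± SD, n = 3. Vitamin C was the positive control.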

The test system of data set [2] is PC-12. Put plainly: Neuroprotective activity in rat PC12 cells assessed as decrease in 6-OHDA-induced cell death at 6.25 to 100 uM incubated for 6 hrs prior to 6-OHDA challenge measured after 24 hrs by MTT assay. Type of data set: functional, cell-based. The procedure, abridged:
(§1)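 PC12 cells seeded at 1×10^5/well for 24 h, pretreated 6 h with compound (6.25–100 μM; DMSO stock diluted in PBS), then exposed to 100 μM 6-OHDA for 24 h at 37 °C. Viability read by MTT (5 mg/mL, 4 h), DMSO, absorbance 570 nm. Expressed as % of the PBS-treated control, mean ± SD, n = 3.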
A general note: Tetrazolium assays rely on reduction of a dye to a coloured formazan, in cell work by metabolically active cells.

The test system of data set [3] is PC-12. Put plainly: Neuroprotective activity in rat PC12 cells assessed as decrease in 6-OHDA-induced cell death incubated for 6 hrs prior to 6-OHDA challenge measured after 24 hrs by MTT assay. The class given is functional, cell-based. The method in brief:
as §1

The subject of data set [4] is PC-12. Briefly: Neuroprotective activity in rat PC12 cells assessed as decrease in 6-OHDA-induced early and late apoptosis at 6.25 to 50 uM incubated for 6 hrs prior to 6-OHDA challenge measured after 24 hrs by annexin V/propidium iodide staining-based fluorescence microscopic analysis. The class given is functional, cell-based. The procedure, abridged:
(§2)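 PC12 cells on coverslips (1×10^5/well) pretreated 6 h with compound, then given 100 μM 6-OHDA for 24 h at 37 °C. After two PBS washes, stained with Annexin V-FITC/PI, each diluted 1:100 in binding buffer and mixed 1:1. Imaged by fluorescence microscopy (ex 488; em 515–545 and 575–635 nm). Apoptotic and necrotic cells counted in five fields, three separate groups. Edaravone was the positive control.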

Data set [5] deals with PC-12. Briefly: Neuroprotective activity in rat PC12 cells assessed as decrease in 6-OHDA-induced intracellular ROS level incubated for 6 hrs prior to 6-OHDA challenge measured after 24 hrs by DCFH-DA dye-based spectrofluor analysis. The class given is functional, cell-based. The method in brief:
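PC12 cells (1×10^5/well) pretreated 6 h with compound at several concentrations one day after seeding, then given 100 μM 6-OHDA for 24 h at 37 °C. Loaded with DCFH-DA (1:1000 in DMEM) for 30 min at 37 °C, 5% CO2, then washed three times with PBS. DCF fluorescence read at 488/525 nm in five fields per well. Untreated cells are set to 100%, mean ± SD, n = 3. Edaravone was the positive control.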

Data set [6] is described as follows: Cytotoxicity against rat PC12 cells assessed as cell viability at 100 uM incubated for 6 hrs prior to PBS treatment measured after 1 hr by MTT assay. The note with it: pc-12, 1 h. Type of data set: cell-based.
The subject of data set [7] is PC-12. Briefly: Neuroprotective activity in rat PC12 cells assessed as decrease in 6-OHDA-induced early and late apoptosis at 6.25 to 25 uM incubated for 6 hrs prior to 6-OHDA challenge measured after 24 hrs by annexin V/propidium iodide staining-based fluorescence microscopic analysis. Type of data set: functional, cell-based. The procedure, abridged:
as §2

In data set [8] the test system is PC-12. Put plainly: Neuroprotective activity in rat PC12 cells assessed as decrease in 6-OHDA-induced apoptosis at 200 uM incubated for 6 hrs prior to 6-OHDA challenge measured after 24 hrs by annexin V/propidium iodide staining-based fluorescence microscopic analysis. Type of data set: functional, cell-based. The procedure, abridged: as §2
The subject of data set [9] is PC-12. Put plainly: Neuroprotective activity in rat PC12 cells assessed as decrease in 6-OHDA-induced early and late apoptosis at 1.56 to 6.25 uM incubated for 6 hrs prior to 6-OHDA challenge measured after 24 hrs by annexin V/propidium iodide staining-based fluorescence microscopic analysis. The class given is functional, cell-based. The procedure, abridged: as §2

Active and inactive are the calls of the source. The calls are words filed in the database; no cut-off is given here.

For `O=C(/C=C/c1ccc(F)c(F)c1)O[C@H]1[C@H](O)[C@@H](O)[C@H](OCCc2ccc(O)c(O)c2)O[C@@H]1CO`, the outcome in data set [1] and in [2] was Active.
In the case of `O=C(/C=C/c1ccc(Cl)cc1)O[C@H]1[C@H](O)[C@@H](O)[C@H](OCCc2ccc(O)c(O)c2)O[C@@H]1CO`, the outcome in data set [1] and in data set [2] was Active.
In the case of `O=C(/C=C/c1ccc(O)c(O)c1)O[C@H]1[C@H](O)[C@@H](O)[C@H](OCCc2ccc(O)c(O)c2)O[C@@H]1CO`, the result in data set [1] and in [2] was Active.
For the compound `O=C(Cc1ccc(O)c(O)c1)O[C@H]1[C@H](O)[C@@H](O)[C@H](OCCc2ccc(O)c(O)c2)O[C@@H]1CO`, the result in data set [1] and in data set [4] was Active. Also, the Activity result in [3] is “Dose-dependent effect”; in data set [5], “Dose-dependent effect”; in data set [6] it was “Non-toxic”.
Take `OC[C@H]1O[C@@H](OCCc2ccc(O)c(O)c2)[C@H](O)[C@@H](O)[C@@H]1O`: the outcome in data set [1] and in data set [2] was Active.
Turning to `COC(=O)[C@]1(OC)C[C@H](O)[C@@H](NC(=O)/C=C/c2ccc(O)c(O)c2)[C@H]([C@H](O)[C@H](O)CO)O1`, the outcome in [1] and in data set [7] was Active. For the same compound, the results for the Activity entry in [3], in [5] and in data set [6] were “Dose-dependent effect”, “Dose-dependent effect” and “Non-toxic”, respectively.
Take `CC1=NN(c2ccccc2)C(=O)C1`: the result in data set [8] was inactive.
For `COc1ccc(/C=C/C(=O)O[C@H]2[C@H](O)[C@@H](O)[C@H](OCCc3ccc(O)c(O)c3)O[C@@H]2CO)cc1OC`, the result in [1] was inactive.
On to `O=C(/C=C/c1ccc(O)c(O)c1)OCCc1ccc(O)c(O)c1`, for which the outcome in data set [1] and in data set [9] was Active. Moreover, the figures for the Activity entry in data set [3], in data set [5] and in [6] were “Dose-dependent effect”, “Dose-dependent effect” and “Non-toxic”, respectively.
